TRPC4 block: blocks the mouse TRPC4 cation channel | Q9QUQ5 | HEK293 TRPC4beta/mu-opioid, DAMGO-evoked Fluo4 calcium flux; stronger effect = lower value | B-score at 10 µM | 300,000 tested, 0.39% active;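 active = B-score over 3 SD under the library average, no early fluorescence shift, positive overall ratio signal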
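Material: HEK293 cells with stable TRPC4beta plus mu-opioid receptor expression / Probe or stimulus: DAMGO in two steps, submaximal then maximal / Compound: single concentration per test compound / Technique: kinetic Fluo4 fluorescence imaging of calcium influx / Read-out: per-well B score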
CR mimetic SO: yeast age-related superoxide inhibition as caloric restriction mimetic | S. cerevisiae aged cells, superoxide DHE fluorescence; stronger effect = lower value | superoxide response (% of plate mean), % at 10 µM | 330,000 tested, 0.18% active;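 active = superoxide response under a set limit, about three screen SD below normal, cut at about 65% in these data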;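 note: yeast aged for seven days with compound at 30 °C before DHE staining; 100% = average MFI of all compound-treated wells on the plate with controls excluded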
TRPC6 act: activators of mouse TRPC6 channel; B-score at 10 µM; Q61143; 310,000 tested, 0.13% active; HEK293-TRPC6 membrane potential dye fluorescence; stronger effect = higher value; AID 2550;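 active = B-score of the integrated fluorescence ratio above library mean plus 3 SD, and starting fluorescence ratio within library mean plus 5 SD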;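 note: higher score means more depolarization so channel activation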
Target sequence (Q61143 whole entry, looked up): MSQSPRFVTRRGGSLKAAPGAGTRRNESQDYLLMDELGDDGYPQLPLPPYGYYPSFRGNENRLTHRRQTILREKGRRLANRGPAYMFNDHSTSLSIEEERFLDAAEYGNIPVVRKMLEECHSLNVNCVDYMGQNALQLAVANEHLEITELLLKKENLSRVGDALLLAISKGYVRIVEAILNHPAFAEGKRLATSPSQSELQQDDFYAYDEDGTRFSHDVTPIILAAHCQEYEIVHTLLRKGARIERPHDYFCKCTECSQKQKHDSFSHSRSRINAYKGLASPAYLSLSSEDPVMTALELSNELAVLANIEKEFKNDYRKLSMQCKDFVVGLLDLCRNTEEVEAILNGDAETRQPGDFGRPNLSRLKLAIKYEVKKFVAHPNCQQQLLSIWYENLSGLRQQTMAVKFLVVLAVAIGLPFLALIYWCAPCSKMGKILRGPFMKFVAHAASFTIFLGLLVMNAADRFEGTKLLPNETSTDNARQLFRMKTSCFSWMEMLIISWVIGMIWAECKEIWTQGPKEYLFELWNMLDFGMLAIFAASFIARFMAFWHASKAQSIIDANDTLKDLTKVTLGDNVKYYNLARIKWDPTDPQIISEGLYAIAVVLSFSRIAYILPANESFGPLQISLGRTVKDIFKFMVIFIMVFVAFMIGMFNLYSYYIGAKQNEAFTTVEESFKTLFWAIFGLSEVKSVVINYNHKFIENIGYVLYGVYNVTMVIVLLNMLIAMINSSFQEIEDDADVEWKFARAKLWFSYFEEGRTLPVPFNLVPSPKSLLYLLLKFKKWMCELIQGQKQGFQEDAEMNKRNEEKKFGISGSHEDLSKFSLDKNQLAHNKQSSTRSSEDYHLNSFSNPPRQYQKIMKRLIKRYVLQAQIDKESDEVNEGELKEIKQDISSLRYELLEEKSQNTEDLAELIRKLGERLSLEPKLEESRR
TRPC6 inh: inhibitors of mouse TRPC6 channel; Q61143; HEK293-TRPC6, membrane potential dye, ACh-evoked depolarization; stronger effect = lower value; B-score at 10 µM; 310,000 tested, 1.1% active; AID 2553;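 active = B-score under library mean minus 3 SD, initial fluorescence not abnormally high, positive integrated signal ratio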;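 note: B-score derived from integrated fluorescence ratio over the kinetic read; more negative B-score means stronger inhibition of depolarization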
TRPC4 potent: TRPC4 (mouse) allosteric potentiation | Q9QUQ5 | HEK293 TRPC4beta/mu-opioid, DAMGO EC20, Fluo-4 Ca2+ flux; stronger effect = higher value | B-score at 10 µM | 310,000 tested, 0.42% active;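 active = B-score of calcium response area above 5 SD of library B-scores, with initial fluorescence ratio within 5 SD of library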;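 note: B-score of integrated fluorescence ratio over time as area under calcium response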
TRPC4 agonist: TRPC4 (mouse) channel activation; 310,000 tested, 0.49% active; B-score at 10 µM; Q9QUQ5; HEK293 TRPC4beta/mu-opioid, Fluo4 calcium fluorescence; stronger effect = higher value;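 active = B-score above 5 SD of library B-scores, and initial fluorescence ratio not above library mean plus 5 SD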;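 note: positive B-score marks a calcium rise read as TRPC4 activation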
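Technique: kinetic Fluo4 calcium fluorescence; Test system: TRPC4beta and mu-opioid receptor HEK293 stable cells; Measure: B-scored integrated calcium fluorescence ratio; Benchmarks: low control buffer alone, high control maximal DAMGO; Schedule: 45 min room-temperature Fluo4 loading, 110 s read.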
Superoxide pick: confirmation of caloric restriction mimetics inhibiting yeast age-related superoxide; 850 tested, 1% active; S. cerevisiae aging, superoxide DHE fluorescence; stronger effect = lower value; shares compounds with CR mimetic SO; AID 434994; superoxide response (% of plate), % at 10 µM;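 active = superoxide signal below 65% of the plate average of sample wells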;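 note: cells aged with compound for 7 days at 30 degrees C before staining; 100% equals mean DHE fluorescence of all compound wells on the plate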
DHE counter: compound alters DHE oxidation or fluorescence in yeast. shares compounds with CR mimetic SO. S. cerevisiae BY4741, flow cytometry; stronger effect = lower value. fluorescence response, % at 10 µM. 850 tested, under 10 active. AID 435000;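 active = fluorescence response below 15%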;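 note: percent of the mean fluorescence averaged over all compound wells on the plate; lower means stronger quenching of DHE signal or ROS scavenging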
* marks the source's active call; other numbers are inactive results; i = inactive; . = no result shown. An excerpt weighted towards active compounds, which were near 2.3% of everything screened.

SMILES	TRPC4 block	CR mimetic SO	TRPC6 act	TRPC6 inh	TRPC4 potent	TRPC4 agonist	Superoxide pick	DHE counter
O=c1cc(-c2ccccc2)nc2cc(-c3ccc(Br)cc3)[nH]n12	i	53*	i	i	i	i	95	96
Cc1ccccc1NC(=O)c1nc(S(C)(=O)=O)ncc1Cl	i	108	i	i	i	i	99	91
COC(=O)c1cc(-c2c(C)oc3cc(OC(C)C)ccc3c2=O)c(C)o1	i	102	i	i	i	i	.	.
O=c1cc(O)c2c(=O)n(-c3ccccc3)c3ccccc3c2o1	i	75	i	i	i	i	96	95
Nc1ccccc1SCc1cn2ccccc2n1	i	117	i	i	i	i	.	.
CN(C(=O)CSc1nc(O)cc(=O)n1-c1ccccc1F)c1ccccc1	i	50*	i	i	i	i	107	107
COc1ccc(OCC(O)CNC(=O)c2ccc(OC)cc2)cc1 (stereo not given)	i	88	i	i	i	i	.	.
CN(Cc1ccccc1)Cc1nc2c(c(=O)n(C)c(=O)n2C)n1Cc1ccc(F)cc1	i	107	i	i	i	i	.	.
COc1ccc(C2C(Oc3ccccc3C)C(=O)N2Cc2ccc(F)cc2)cc1OC (stereo not given)	i	94	i	i	i	i	.	.
C=CCOC(=O)C1=C[C@H](c2cn(C(C)=O)c3ccccc23)C[C@H](OCCCCO)O1	i	98	i	i	i	i	.	.
N[C@@H](Cc1cc(I)c(Oc2ccc(O)c(I)c2)c(I)c1)C(=O)O	i	101	i	i	i	i	.	.
COc1ccc2nc3ccccc3nc2c1N	i	49*	i	i	i	i	57*	94
OCCOCCn1c2ccccc2c2ccccc21	i	80	i	i	i	i	95	92
CCc1c(C)nc2cc(-c3ccc(Cl)cc3)[nH]n2c1=O	i	92	i	i	i	i	99	97
Cc1nc(-c2ccc(NC(=O)Cc3ccccc3)cc2)cs1	i	64*	i	i	i	i	120	123
CCc1ccc(S(=O)(=O)/N=C2\C=C(NS(=O)(=O)c3ccccc3)C(=O)c3ccccc32)cc1	i	.	i	i	i	i	.	.
CC(=O)Oc1ccccc1C1OC(=O)c2ccccc2N1C(C)=O (stereo not given)	i	106	i	i	i	i	.	.
O=C(COC(=O)c1ccc(F)c(S(=O)(=O)N2CCOCC2)c1)NCc1ccco1	i	96	i	i	i	i	.	.
CCOc1ccccc1NC(=O)c1cccc(NC2=NC3CS(=O)(=O)CC3S2)c1 (stereo not given)	i	117	i	i	i	i	.	.
CCc1ccc(Nc2n[n+](-c3ccccc3)c(-c3ccc(N(CC)CC)cc3)s2)cc1	i	98	i	i	i	i	.	.
CCOc1ccc2cc(C3CC(c4ccco4)=NN3S(=O)(=O)c3ccccc3)c(Cl)nc2c1 (stereo not given)	i	119	i	i	i	i	.	.
C=CCN1C(=O)/C(=C\C=C2\N(C)c3ccccc3C2(C)C)SC1=S	i	57*	i	i	i	i	99	112
COC(=O)Cn1c(CN2CCc3ccccc3C2)nc2c1c(=O)n(C)c(=O)n2C	i	93	i	i	i	i	.	.
O=C(CN1C(=O)C2CCCCC2C1=O)N1CCN(c2ncccn2)CC1 (stereo not given)	i	103	i	i	i	i	.	.
COc1ccccc1NC(=O)CSc1ccc(-c2ccccn2)nn1	i	113	i	i	i	i	101	97
SMILES	TRPC4 block	CR mimetic SO	TRPC6 act	TRPC6 inh	TRPC4 potent	TRPC4 agonist	Superoxide pick	DHE counter
Cc1ccc(-c2nnn(CC(=O)N(Cc3ccco3)C(C(=O)NC3CCCC3)c3cccs3)n2)o1 (stereo not given)	i	90	i	i	i	i	.	.
CN(C)S(=O)(=O)c1ccc(N2CCCC2)c(C(=O)Nc2ccccc2OC(F)F)c1	i	103	i	i	i	i	.	.
CC(=O)Nc1ccc(CN2CCN(CC=C(C)C)C(CCO)C2)cc1 (stereo not given)	i	109	i	i	i	i	.	.
COc1cc(Cl)c(S(=O)(=O)N2CCCC2)cc1Cl	i	87	i	i	i	i	92	97
COc1cc(OC)cc(C(=O)O/N=C(\N)c2ccncc2)c1	i	62*	i	i	i	i	112	110
CC1CCN(S(=O)(=O)c2ccc3c(c2)c(=O)c(C(=O)NCc2cccs2)cn3C)CC1	i	120	i	i	i	i	.	.
O=C1CN(C(=O)c2cccc([N+](=O)[O-])c2)CC(=O)N1	i	116	i	i	i	i	.	.
Cc1ccc(NC(=O)c2ccc(C(=O)c3ccccc3)cc2)nc1	i	63*	i	i	i	i	98	92
COc1ccccc1-c1ccc(SCc2ccccc2)nn1	i	95	i	i	i	i	.	.
OCCN(CCO)CC(O)Cn1c2ccccc2c2ccccc21 (stereo not given)	i	124	i	i	i	i	91	99
COc1ccc(CCNC(=O)COc2ccc(N(C)S(=O)(=O)c3ccc(Cl)cc3)cc2)cc1	i	.	i	i	i	i	.	.
CCOC(=O)NC(=O)/C(C#N)=N\Nc1cccc(OC)c1	i	102	i	i	i	i	122	124
CSc1ccccc1NC(=O)CN1CCN(c2ccccn2)CC1	i	97	i	i	i	i	99	101
CCOc1ccccc1C(=O)N1c2ccccc2Sc2ccccc21	i	57*	i	i	i	i	86	94
COc1cccc(NC(=O)Nc2ccc3c(c2)nc(C)n3C)c1	i	61*	i	i	i	i	108	112
COc1cc(C)c(Cl)cc1S(=O)(=O)N1CCCC1	i	100	i	i	i	i	103	90
COc1ccc(C)cc1-n1nnnc1SCc1cn2ccsc2n1	i	62*	i	i	i	i	118	110
O=C(O)CCC(=O)NCc1ccc(F)cc1	i	100	i	i	i	i	.	.
COc1ccc(/C=C2\SC(=S)N(CCCC(=O)Nc3ccc(C(=O)O)cc3)C2=O)cc1OC	i	63*	i	i	i	i	93	97
C=CCNc1ncnc2c1cnn2-c1ccc(C)cc1C	i	98	i	i	i	i	101	98
